Consider 14 compounds from ChEMBL document CHEMBL6096655, “Discovery of a novel, selective CK2 inhibitor class with an unusual basic scaffold” (Eur J Med Chem, 2025).

Data set [1] is described as follows: Upregulation of PARP cleavage in human U-937 cells by measuring signal 1 at 5 uM measured after 48 hrs by immunoblot analysis. The class given is functional. Summed up:
(§1)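 U937 cells exposed to compound or DMSO for 48 h, then lysed in Laemmli buffer. Lysates were run on 8–16% gradient SDS-PAGE, semi-dry blotted to PVDF and probed for PARP. Detection used IR-fluorescent secondary antibodies. The cleaved/uncleaved PARP signal ratio was obtained by densitometry. Results are representative of two independent experiments.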
On the technique in general: Immunoblotting shows a protein as a band on a membrane.

The subject of data set [2] is 786-0. Briefly: Antiproliferative activity against human 786-0 cells assessed as inhibition of cell growth measured after 3 to 4 days by MTT assay. As to conditions: time 3-4 day. The class given is functional. In a few lines:
(§2)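 786-O or U937 cells grown in RPMI with 2 mM L-glutamine, 1% pen/strep and 10% FCS. Cells were seeded at 5000 per well and left overnight, then switched to 1% FCS medium containing compound or DMSO (max. 0.2% final). Growth ran 3–4 days at 37 °C in 5% CO₂ without medium change, followed by MTT read-out. GI50 is the mean ± SD of at least two independent experiments.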
Background: Formazan colour is commonly taken as a measure of viable cells.

The test system of a further data set is U-937. Put plainly: Antiproliferative activity against human U-937 cells assessed as inhibition of cell growth measured after 3 to 4 days by MTT assay. The class given is functional. As to conditions: time 3-4 day. In a few lines:
as §2

A further data set has as its system HCT-116. Put plainly: Antiproliferative activity against human HCT-116 cells measured after 72 hrs by alamar blue staining based fluorescence assay. It is filed as functional.
Data set [3] has as its system 786-0. Briefly: Induction of cell death in human 786-0 cells assessed as cell viability at 5 uM measured after 11 hrs by CellCyteX live-cell microscopy analysis. It is filed as functional, cell-based. In a few lines: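 786-O cells seeded at 3×10³ per well and grown 24 h. Compound was then added in culture medium containing 125 nM Cytotox Green, at 0.2% (v/v) final DMSO, and kept at 37 °C in 5% CO₂. Green fluorescence images of dead cells were taken every 3 h by live-cell microscopy and normalized to the DMSO control. Results are representative of three independent measurements.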

A short description of data set [4]: Upregulation of PARP cleavage in human U-937 cells by measuring signal 2 at 2 uM measured after 48 hrs by immunoblot analysis. It is filed as functional. In a few lines: (§3)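 U937 lymphoma cells grown in RPMI with 2 mM L-glutamine, 1 % pen/strep and 10 % FCS; exposed to compound or DMSO solvent control for 48 h. Total cellular proteins harvested and immunoblotted with an antibody against phosphorylated CK2-substrate motifs and for PARP. Read-out is the densitometric ratio of cleaved to uncleaved PARP signal. Representative of two independent experiments.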

The nature of data set [5]: Antiproliferative activity against HEK293 cells assessed as inhibition of cell growth measured after 3 to 4 days by MTT assay. The class given is toxicity, cell-based. The note with it: human, time 3-4 day. Summed up:
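HEK293 cells grown in DMEM with 2 mM L-glutamine, 1% pen/strep and 10% FCS. Cells were seeded at 5000 per well, left overnight, then given medium with 1% FCS plus compound or DMSO (max. 0.2% final). They were grown 3–4 days at 37 °C in 5% CO₂ with no medium change, and growth was read by MTT.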

Data set [6] relates to 786-0. Briefly: Antiproliferative activity against human 786-0 cells assessed as inhibition of cell growth at 30 uM measured after 3 to 4 days by MTT assay relative to control. It is filed as functional. As to conditions: time 3-4 day. In a few lines:
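786-O cells (RPMI, 10% FCS) seeded at 5000 per well and left overnight. Compound was added at a single 30 µM concentration in 1% FCS medium (DMSO max. 0.2%). Cells grew 3–4 days at 37 °C, 5% CO₂, with no medium change, and were read by MTT. Percent inhibition is the mean of duplicates that differed by ≤10%.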

Data set [7] concerns the target T1, Casein kinase II subunit alpha (Homo sapiens, UniProt P68400). Briefly: Inhibition of CK2alpha (unknown origin).
Target sequence in this assay (P68400 whole entry): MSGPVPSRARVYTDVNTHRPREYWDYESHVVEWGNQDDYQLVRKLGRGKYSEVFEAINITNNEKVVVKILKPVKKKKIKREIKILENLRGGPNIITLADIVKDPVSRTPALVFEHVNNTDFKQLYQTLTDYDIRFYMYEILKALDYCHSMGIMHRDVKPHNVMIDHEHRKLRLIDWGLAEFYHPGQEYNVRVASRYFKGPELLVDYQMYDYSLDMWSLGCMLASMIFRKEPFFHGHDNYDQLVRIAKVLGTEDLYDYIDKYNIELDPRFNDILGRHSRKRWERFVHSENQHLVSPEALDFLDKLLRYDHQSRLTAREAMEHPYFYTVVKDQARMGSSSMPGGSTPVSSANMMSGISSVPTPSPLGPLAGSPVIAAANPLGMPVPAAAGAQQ
Data set [8] concerns the target T1, Casein kinase II subunit alpha. Put plainly: Inhibition of CK2alpha (unknown origin) assessed as residual activity at 5 uM relative to control.
Target sequence in this assay (P68400 whole entry, looked up): as the sequence (P68400 whole entry) above
Data set [9] addresses T2, Hsp90 co-chaperone Cdc37 (Homo sapiens) (UniProt Q16543).
T2 sequence (whole entry): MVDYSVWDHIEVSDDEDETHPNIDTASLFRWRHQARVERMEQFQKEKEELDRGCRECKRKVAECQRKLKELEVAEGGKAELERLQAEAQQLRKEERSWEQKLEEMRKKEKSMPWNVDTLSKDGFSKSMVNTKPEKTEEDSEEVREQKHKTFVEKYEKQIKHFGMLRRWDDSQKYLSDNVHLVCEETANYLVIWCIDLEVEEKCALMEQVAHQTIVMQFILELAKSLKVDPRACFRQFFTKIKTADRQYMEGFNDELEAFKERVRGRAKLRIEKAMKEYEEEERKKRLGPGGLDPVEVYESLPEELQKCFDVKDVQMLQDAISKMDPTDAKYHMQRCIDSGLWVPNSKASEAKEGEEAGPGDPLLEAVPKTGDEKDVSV
Put plainly: Inhibition of CDC37 phosphorylation in human 786-O cells at 10 uM measured after 48 hrs by immunoblot analysis relative to control.

Data set [10] in a line: Upregulation of PARP cleavage in human U-937 cells by measuring signal 2 at 5 uM measured after 48 hrs by immunoblot analysis. It is filed as functional. In a few lines:
as §3

The nature of data set [11]: Upregulation of PARP cleavage in human U-937 cells by measuring signal 2 at 10 uM measured after 48 hrs by immunoblot analysis. It is filed as functional. In a few lines: as §1
A short description of data set [12]: Upregulation of PARP cleavage in human U-937 cells by measuring signal 1 at 2 uM measured after 48 hrs by immunoblot analysis. It is filed as functional. In a few lines:
as §1

Data set [13] deals with Eukaryotic translation initiation factor 2 subunit 2 (Homo sapiens) (UniProt P20042). Briefly: Inhibition of eIF2beta phosphorylation in human 786-O cells at 10 uM measured after 48 hrs by immunoblot analysis relative to control.
Chain of Eukaryotic translation initiation factor 2 subunit 2 (Homo sapiens) (P20042 whole entry): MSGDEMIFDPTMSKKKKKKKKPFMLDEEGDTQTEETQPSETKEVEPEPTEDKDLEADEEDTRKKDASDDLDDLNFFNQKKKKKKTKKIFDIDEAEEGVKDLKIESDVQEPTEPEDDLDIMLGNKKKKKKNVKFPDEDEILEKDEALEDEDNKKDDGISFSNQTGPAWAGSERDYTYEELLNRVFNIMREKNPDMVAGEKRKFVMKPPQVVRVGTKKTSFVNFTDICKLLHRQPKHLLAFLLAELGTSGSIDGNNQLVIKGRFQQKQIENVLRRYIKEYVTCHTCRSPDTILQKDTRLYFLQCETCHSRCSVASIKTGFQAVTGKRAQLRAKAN
The target of data set [14] is Signal transducer and activator of transcription 3 (Homo sapiens) (UniProt P40763). Put plainly: Inhibition of STAT3 phosphorylation in human 786-O cells at 10 uM measured after 48 hrs by immunoblot analysis relative to control.
Chain of Signal transducer and activator of transcription 3 (Homo sapiens) (P40763 whole entry): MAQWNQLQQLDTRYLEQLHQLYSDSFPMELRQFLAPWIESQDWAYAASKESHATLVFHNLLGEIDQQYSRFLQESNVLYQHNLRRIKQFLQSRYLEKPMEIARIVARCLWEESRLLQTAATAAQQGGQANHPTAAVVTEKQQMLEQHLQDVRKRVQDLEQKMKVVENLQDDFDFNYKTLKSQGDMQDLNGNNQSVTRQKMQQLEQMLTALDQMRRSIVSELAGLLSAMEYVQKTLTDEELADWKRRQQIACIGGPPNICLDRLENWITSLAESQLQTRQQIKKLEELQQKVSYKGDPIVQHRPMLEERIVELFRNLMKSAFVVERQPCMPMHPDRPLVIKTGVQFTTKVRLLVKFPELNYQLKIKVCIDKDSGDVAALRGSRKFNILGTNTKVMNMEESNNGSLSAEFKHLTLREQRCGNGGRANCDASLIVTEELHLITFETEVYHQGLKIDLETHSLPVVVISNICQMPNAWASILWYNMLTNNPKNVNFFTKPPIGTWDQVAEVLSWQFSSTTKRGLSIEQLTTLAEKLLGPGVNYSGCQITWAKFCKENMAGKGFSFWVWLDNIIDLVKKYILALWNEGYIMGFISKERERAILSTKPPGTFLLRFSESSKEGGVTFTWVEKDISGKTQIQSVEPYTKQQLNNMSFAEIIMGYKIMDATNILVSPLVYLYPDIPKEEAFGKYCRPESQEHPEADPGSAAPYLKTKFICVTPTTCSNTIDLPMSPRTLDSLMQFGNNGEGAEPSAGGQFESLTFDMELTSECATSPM

Active and inactive are the calls of the source. The rule behind the calls is not given here.

The term GI50 denotes the concentration that inhibits growth by half. Turning to `CCC(=O)Nc1cc(Nc2cc(NC3CC3)n3ncc(C#N)c3n2)ccc1C`, the Activity in data set [1] is 91%; with 786-0 [3], “Not active; Compound Showed Poor Efficacy To Induce Cell Death”; in data set [4], 0%. For the same compound, the GI50 is 5.7 µM in the data set with 786-0 [2], 1.8 µM in the data set on U-937, above 10 µM in the data set on HCT-116 and above 30 µM in data set [5].
The term inhibition denotes how much of the control response was suppressed. `COc1ccccc1N1CCN(c2ncnc3sc4c(c23)CCNC4)CC1`: the inhibition at 30 µM in the data set with 786-0 [6] is 36.7%.
Still for that read-out and setting: to `Fc1ccc(N2CCN(c3ncnc4sc5c(c34)CCNC5)CC2)cc1` belongs 25.3%.
One may read the IC50 as the concentration that inhibits the measured activity by half. High values mean weaker potency in that assay, low ones greater potency in that assay. `Cc1nc2c(Br)c(Br)c(Br)c(Br)c2n1CCCN` showed a half-inhibitory concentration (IC50) in data set [7] of 0.15 µM. In addition, the Activity in data set [8] turned out to be 23%.
For `Brc1ccccc1/C=N/Nc1ncnc2sc3c(c12)CCNC3`, the inhibition at 30 µM in the data set with 786-0 [6] is 99.2%. The concentration for 50% growth inhibition (GI50) in the data set with 786-0 [2] came out at 6.6 µM.
With `COc1cccc(N2CCN(c3ncnc4sc5c(c34)CCNC5)CC2)c1`, the inhibition at 30 µM in the data set with 786-0 [6] is 50.2%. Moreover, in the data set on 786-0 [2], the concentration for 50% growth inhibition (GI50) turned out to be 29.5 µM.
In the same order, the values of `Cc1ccccc1N1CCN(c2ncnc3sc4c(c23)CCNC4)CC1` are 52.1% and 30 µM.
For `Cc1cccc(N2CCN(c3ncnc4sc5c(c34)CCNC5)CC2)c1`, the inhibition at 30 µM in the data set on 786-0 [6] came out at 47.2%.
Regarding `Cc1ccc(N2CCN(c3ncnc4sc5c(c34)CCNC5)CC2)cc1`, the inhibition at 30 µM in the data set on 786-0 [6] amounted to 78.2%. Also, the GI50 with 786-0 [2] was found to be 14.7 µM.
For `COc1ccc(N2CCN(c3ncnc4sc5c(c34)CCNC5)CC2)cc1`, the inhibition at 30 µM in the data set with 786-0 [6] was found to be 27.7%.
As to `Fc1cccc(N2CCN(c3ncnc4sc5c(c34)CCNC5)CC2)c1`, in the data set on 786-0 [6], the inhibition at 30 µM came out at 74.6%. Moreover, the concentration for 50% growth inhibition (GI50) in the data set with 786-0 [2] was found to be 15 µM.
Regarding `O=C(O)c1ccc2c(c1)nc(Nc1cccc(Cl)c1)c1ccncc12` [SILMITASERTIB], the figures for the inhibition in data set [9], in data set [13] and in data set [14] were 73%, 96% and 100%, respectively. Also, the inhibition result with 786-0 [6] is “inactive”. Also, the Activity in [10] is 91%; in data set [1], 88%; in data set [11], 39%; in the data set with 786-0 [3] it was “Not active; Compound Showed Poor Efficacy To Induce Cell Death”; in data set [4] it was 0%; in data set [12], 82%. Besides, the GI50 with 786-0 [2] is 5.5 µM; in the data set on U-937 it was 4 µM; in [5], above 30 µM.
For `Fc1ccccc1N1CCN(c2ncnc3sc4c(c23)CCNC4)CC1`, the inhibition at 30 µM with 786-0 [6] is 35.8%.
Take `c1ccc(N2CCN(c3ncnc4sc5c(c34)CCNC5)CC2)cc1`: the inhibition at 30 µM in the data set with 786-0 [6] was 15.9%.
